High-throughput results deposited in PubChem by several laboratories.
BB579 growth dn: growth inhibitors of yeast BB579 in restrictive medium, primary screen, yeast lifespan-shortening project, S. cerevisiae; OD615, 48 h; inhibition, % at 10 µM; actives 0.51% (n = 140,000);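 active means inhibition above a set limit, 3 SD over the mean compound inhibition, cut at about 44% in these data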
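System: Saccharomyces cerevisiae DeaD strain BB579, replicative lifespan model yeast | Buffer or medium: Restrictive glucose-based CSMM-D medium | Times: 4 h preincubation and 48 h exposure at 30 °C | Detection: OD615 turbidity measurement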
Yeast life ext: compounds extending yeast replicative lifespan, primary screen, S. cerevisiae, OD615 | S. cerevisiae growth with nicotinamide; deaD strain in restrictive glucose medium | inhibition of the nicotinamide effect, % at 10 µM | actives 0.68% (n = 130,000);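 active means inhibition above a set limit, placed 3 SD over the median of all compounds, cut at about 26% in these data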
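Buffer or medium: CSMM-D glucose medium, restrictive; test system: modified budding yeast, DeaD strain; compound: single dose 10 µM compound, 0.25% DMSO; schedule: culture preincubation 4 h, compound exposure 48 h, both 30 °C; detection: optical density (absorbance) at 615 nm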
Insulin prom up: insulin promoter activators in MIN6 cells, imaging, high-content screening, mouse beta cells | MIN6 insulin promoter-GFP reporter; active compounds read high | z-score at 5 µM | actives 0.3% (n = 190,000) | AID 1625, 2009;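 active means z-score above 3 at 5 µM with at least 500 cells counted in the well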
INS promoter inh: inhibitors of insulin promoter-driven GFP, primary screen, imaging, TRM-6 cells, eGFP reporter, cell count. AID 1273, 2008. actives 0.9% (n = 130,000). inhibition, % at 2 µM. reporter expression induced with tamoxifen;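 active means inhibition above the mean plus 3 SD, with well images judged a real hit on visual review, cut at about 60% in these data, passing the limit was not always enough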
RAM network inh: inhibitors of the yeast RAM network, primary screen, dse1pr::URA3 reporter, 5-FOA selection. inhibition, % at 50 µM. AID 868, 2007. actives 1.8% (n = 190,000). S. cerevisiae dse1pr::URA3 reporter, 5-FOA growth OD615, 2 d; analog-sensitive cbk1-as2 kinase mutant strain;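 active means inhibition above a set limit, 3 SD over mean compound inhibition, cut at about 8.4% in these data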;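 further: inhibition rescues growth on 5-FOA so higher OD means more RAM inhibition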
RAM efflux-def: 5-FOA growth of efflux-deficient control yeast, dose response, counter-screen for RAM network inhibitor project, S. cerevisiae, OD615; shares compounds with RAM network inh; S. cerevisiae efflux-deficient reporter strain, 5-FOA growth OD615, 2 days; max inhibition, %; 1,200 tested, under 10 active; AID 1305, 2008; call rule not given here
Of the large screens only hits and unclear results are named; the others gave an inactive call (follow-up assays come after a bar, where shown). Sampled rows, rich in hits. Any-hit rate of the full collection: about 3.1%.

CCOC(=O)c1nn(-c2cccc(OC)c2)c(-c2ccccc2)c1C(=O)c1ccccc1	none (no result: Insulin prom up)
Cc1ccc(NC(=O)CSc2nnc(C)c(=O)n2N)c(C)c1	none
Cc1cccc(OCC(=O)O/N=C(\N)Cc2ccc([N+](=O)[O-])cc2)c1	RAM network inh 18 (no result: BB579 growth dn, Yeast life ext, INS promoter inh) | RAM efflux-def inactive
C=CCSc1nnc(CCCCCN2C(=O)c3cccc4cccc(c34)C2=O)o1	RAM network inh 16.5 | RAM efflux-def inactive
Cc1ccc(C(=O)NCCSCc2ccc(Cl)cc2Cl)cc1[N+](=O)[O-]	RAM network inh 14 | RAM efflux-def inactive
O=C(NC(=S)Nc1ccc(Oc2ccc(Cl)cc2)cc1)c1ccccc1	RAM network inh 17 | RAM efflux-def inactive
CSCC[C@H](NC(=O)c1ccc(Cl)c(S(=O)(=O)N2CCCC2)c1)c1nc2ccccc2[nH]1	none
CCOC(=O)CCCSc1nnc(CCCCCN2C(=O)c3cccc4cccc(c34)C2=O)o1	RAM network inh 13.9 (no result: INS promoter inh) | RAM efflux-def inactive
CCN(c1ccccc1)S(=O)(=O)c1ccc(NCC2COc3ccccc3O2)nc1 (configuration not stated)	RAM network inh 13 (no result: INS promoter inh) | RAM efflux-def inactive
Cc1ccc(O)c(NC(=S)NC(=O)c2ccccc2Cl)c1	none (no result: BB579 growth dn, Yeast life ext, Insulin prom up)
C=CCn1c(SCC(=O)Nc2ccccc2C)nnc1-c1ccncc1	RAM network inh 14 | RAM efflux-def inactive
Cc1cc(C)c(C)c(S(=O)(=O)N[C@@H](C)C(=O)OCC(N)=O)c1C	none (no result: BB579 growth dn, Yeast life ext)
CCOC(=O)CC(=O)CSc1nc(-c2ccc3c(c2)OCO3)cc(C(F)(F)F)c1C#N	none
S=C(NCC1CCCCC1)Nc1ccc(Oc2ccccc2)cc1	BB579 growth dn 49, RAM network inh 15 | RAM efflux-def inactive
CC(/C=C1\SC(=S)N(C(C(=O)O)C(C)C)C1=O)=C\c1ccccc1 (configuration not stated)	RAM network inh 18 (no result: BB579 growth dn, Yeast life ext) | RAM efflux-def inactive
COc1ccc2c(c1)C(C)CC(C)(C)N2C(=O)CSc1nc2ccccc2s1 (configuration not stated)	RAM network inh 13 (no result: INS promoter inh) | RAM efflux-def inactive
COc1ccc(N(C)S(=O)(=O)c2cccc(C(=O)OCC(=O)Nc3sc4c(c3C#N)CCCCC4)c2)cc1	RAM network inh 11 | RAM efflux-def inactive
COc1cc(C)c(CNc2ccc(OC)c(OC)c2)cc1C	none
COc1cccc(-c2cc(C(F)(F)F)nc(N3CCN(c4ccccc4)CC3)n2)c1	RAM network inh 16 | RAM efflux-def inactive
C=CCN1N=C(c2ccc(NC(=O)c3ccccc3)cc2)CSC1=O	none (no result: BB579 growth dn, Yeast life ext, INS promoter inh)
O=S(=O)(NCCSc1ccc(Cl)cc1)c1ccc2c(c1)OCCO2	none (no result: INS promoter inh)
C/C(=N\NS(=O)(=O)c1cccc([N+](=O)[O-])c1)c1cccnc1	none (no result: BB579 growth dn, Yeast life ext, Insulin prom up)
Cc1ccc(C(c2nnnn2C2CCCC2)N2CCc3ccccc32)cc1 (configuration not stated)	RAM network inh 12 (no result: INS promoter inh) | RAM efflux-def inactive
CC(C)C[C@@H](CN(C)N=O)N(C[C@H](Cc1ccccc1)N(CCc1ccccc1)N=O)N=O	RAM network inh 20 (no result: BB579 growth dn, Yeast life ext, INS promoter inh) | RAM efflux-def inactive
CC(=O)N(c1nc(CCl)cs1)c1c(C)cc(C)cc1C	none
Nc1nn2c(-c3ccccc3)cc(=O)[nH]c2c1N=Nc1ccc(Br)cc1	RAM network inh 14 (no result: BB579 growth dn, Yeast life ext, INS promoter inh) | RAM efflux-def inactive
Cc1ccc(Cc2nnc3n(-c4cccc(C)c4)nc(C(=O)c4ccccc4)n3c2=O)cc1	RAM network inh 15 (no result: Yeast life ext, Insulin prom up) | RAM efflux-def inactive
CCOc1ccc(C(=O)NC(C(=O)NCC2CCCO2)C(C)C)cc1 (configuration not stated)	none (no result: BB579 growth dn, Yeast life ext, INS promoter inh, RAM network inh)
O=C(Cc1cccc2ccccc12)Nc1ccc(OC(F)F)c(Cl)c1	none
CCSCc1nnc(SCC(=O)Nc2cc(F)ccc2C)n1C	none (no result: BB579 growth dn, Yeast life ext, Insulin prom up)
CCc1c(C)c(C#N)c2nc3ccccc3n2c1N1CCN(c2cc(C)ccn2)CC1	none
COc1ccc(C(=O)NNC(=O)C(Cc2ccc(O)cc2)NC(=O)c2ccccc2NC(=O)c2ccc(OC)cc2)cc1 (configuration not stated)	RAM network inh 12 | RAM efflux-def inactive
C=CCn1c(SCc2cc(=O)n3ccsc3n2)nc2ccccc2c1=O	RAM network inh 14 (no result: BB579 growth dn, Yeast life ext, INS promoter inh) | RAM efflux-def inactive
COc1ccc(CNC(=O)c2cccc(-c3ccc(C)c4ccccc34)n2)cc1	RAM network inh 12 | RAM efflux-def inactive
CC(NC(=O)COC(=O)/C(=C/c1cccs1)c1cccs1)c1ccccc1 (configuration not stated)	RAM network inh 14 | RAM efflux-def inactive
COc1ccc(C(=O)/C=C/Nc2ccc(S(=O)(=O)Nc3nc(C)cc(C)n3)cc2)cc1OC	none (no result: INS promoter inh)
COc1ccc(OC)c(C2CC(=O)Nc3c2c(=O)[nH]c2ncnn32)c1 (configuration not stated)	none (no result: BB579 growth dn, Yeast life ext, INS promoter inh)
CCOC(=O)N1CCC(N(CCN(C)C)C(=S)Nc2cccc(SC)c2)CC1	RAM network inh 33 (no result: BB579 growth dn, Yeast life ext) | RAM efflux-def inactive
C=CCn1c(SCC(N)=O)nc2scc(-c3ccc(C)o3)c2c1=O	none (no result: BB579 growth dn, Yeast life ext, INS promoter inh)
O=C(OC(C(=O)Nc1cccc(C(F)(F)F)c1)c1ccccc1)C1CCCCC1 (configuration not stated)	RAM network inh 14 | RAM efflux-def inactive
COc1ccc(N=C2S/C(=C\c3ccc(C)s3)C(=O)N2CC(C)C)cc1	RAM network inh 15 (no result: Insulin prom up) | RAM efflux-def inactive
CC(C)C(c1nnnn1Cc1ccc(F)cc1)N1CCC(C(N)=O)CC1 (configuration not stated)	none (no result: BB579 growth dn, Yeast life ext)
CCCCOc1ccc(C(=O)N/C(=C\c2ccc(OC)cc2)C(=O)OCc2ccco2)cc1	RAM network inh 12 (no result: INS promoter inh) | RAM efflux-def inactive
O=C(C(Sc1ccccc1)c1ccccc1)N1CCN(c2ccccc2F)CC1 (configuration not stated)	RAM network inh 14 | RAM efflux-def inactive
C=CCNC(=O)CN1C(=O)C2C3c4ccccc4C(c4ccccc43)C2C1=O (configuration not stated)	none (no result: BB579 growth dn, Yeast life ext, INS promoter inh)
CCOc1ccc(NC(=S)Nc2ccc(Br)cc2Cl)cc1	none (no result: BB579 growth dn, Yeast life ext)
COC(=O)c1ccc(Oc2nc(Nc3ccc(C)c(C)c3)nc(N(C)C)n2)cc1	none
O=C(NNC(=O)c1ccc([N+](=O)[O-])cc1Cl)c1ccncc1	none
Cc1ccccc1C(=O)NC1CCN(C(=O)Nc2ccccc2Cl)CC1	none (no result: BB579 growth dn, Yeast life ext, INS promoter inh)
CCOC(=O)c1cnc(SCC(=O)OC)nc1N	none (no result: BB579 growth dn, Yeast life ext, Insulin prom up)
CNC(=S)N1N=C(c2ccc(C)cc2)CC1c1ccc(Br)cc1 (configuration not stated)	RAM network inh 21.4 | RAM efflux-def inactive
O=C(N/N=C/c1ccc([N+](=O)[O-])s1)c1cccnc1	none (no result: INS promoter inh)
CC(C)OCCCNC(=O)C(NS(=O)(=O)c1ccc2c(c1)c(=O)n(C)c(=O)n2C)c1ccccc1 (configuration not stated)	RAM network inh 13 (no result: BB579 growth dn, Yeast life ext, Insulin prom up, INS promoter inh) | RAM efflux-def inactive
CC(C)=CCc1c(O)c(CC=C(C)C)c2c(c1O)C(=O)CC(c1ccc(O)cc1)O2 (configuration not stated)	RAM network inh 13 (no result: BB579 growth dn, Yeast life ext, INS promoter inh) | RAM efflux-def inactive
C=CCn1c(SCCC)nc2sc3c(c2c1=O)CCc1ccccc1-3	RAM network inh 15 | RAM efflux-def inactive
